Screening data (PubChem)
Hits are enriched below; roughly 1.9% of the tested compounds scored in any of these assays.
FXN GAA850 act: frataxin GAA850 promoter activation; HEK293 lucGAA850 FXN promoter luciferase reporter, 24 h; percent of 10 µM SAHA response; activation, % at 6 µM; 0.56% of 360,000 active;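 active = activation above the average of all compounds screened plus 3 SD, cutoff fixed separately per campaign, cut at about 7.5% in these data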;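 also: 0% = DMSO wells and 100% = 10 µM SAHA wells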
ABHD5-PLIN5 inh: blocks binding of human ABHD5 to perilipin-5; Split G. princeps luciferase complementation, luminescence, 4 h; inhibition, % at 4 µM; 0.78% of 360,000 active; AID 602281;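 active = inhibition above the mean inhibition across every tested compound plus 3 SD, cut at about 22% in these data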;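 also: 0% = DMSO only wells and the 100% control is not disclosed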
Target sequence (Q00G26 whole entry, looked up): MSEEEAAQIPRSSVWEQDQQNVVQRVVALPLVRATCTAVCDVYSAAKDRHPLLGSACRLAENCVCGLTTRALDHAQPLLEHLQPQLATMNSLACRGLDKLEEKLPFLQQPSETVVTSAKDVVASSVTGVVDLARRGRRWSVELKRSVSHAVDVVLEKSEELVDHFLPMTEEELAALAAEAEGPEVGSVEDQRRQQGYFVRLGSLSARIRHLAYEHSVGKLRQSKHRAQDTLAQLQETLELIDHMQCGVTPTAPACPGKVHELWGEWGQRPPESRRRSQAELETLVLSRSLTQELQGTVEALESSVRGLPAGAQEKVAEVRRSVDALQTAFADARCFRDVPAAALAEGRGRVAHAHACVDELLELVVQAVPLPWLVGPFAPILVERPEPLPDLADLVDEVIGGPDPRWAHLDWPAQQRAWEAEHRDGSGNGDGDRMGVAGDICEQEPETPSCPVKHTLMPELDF
Target sequence (Q8WTS1 whole entry, looked up): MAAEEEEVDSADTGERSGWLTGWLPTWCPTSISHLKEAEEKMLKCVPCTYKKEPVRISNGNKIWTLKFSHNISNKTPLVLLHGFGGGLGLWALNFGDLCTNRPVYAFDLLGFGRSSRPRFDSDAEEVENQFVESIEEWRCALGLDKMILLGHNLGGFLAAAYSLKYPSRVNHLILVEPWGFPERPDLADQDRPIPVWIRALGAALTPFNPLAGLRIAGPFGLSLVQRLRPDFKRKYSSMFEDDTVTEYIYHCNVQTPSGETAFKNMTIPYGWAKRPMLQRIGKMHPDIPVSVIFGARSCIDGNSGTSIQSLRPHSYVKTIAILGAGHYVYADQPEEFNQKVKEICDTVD
Rad51 HR inh: Rad51 (human) homologous recombination inhibition. Q06609. hRad51 DNA strand exchange, fluorescence dequenching. inhibition, % at 10 µM. 0.085% of 200,000 active. AID 1385;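 active = inhibition above 40% at the single screening dose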;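 also: 0% = DMSO control wells and 100% = blanks with heterologous ssDNA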
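material = hRad51 filaments on single-stranded DNA | reagent = Donor/quencher-labelled 47-bp dsDNA substrate | compound = 10 µM final, single point | schedule = strand-exchange reaction 15 min at room temperature | measured by = fluorescein emission 520 nm, excitation 485 nm | read-out basis = % inhibition versus plate control and blank means | benchmarks = plate controls and plate blanks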
Hsp70 activator: switches on Hsp70 transcription. 0.04% of 200,000 active. activation, % at 10 µM. AID 1203. HeLa Hsp70 promoter luciferase reporter, luminescence; scaled: vehicle 0, proteasome-inhibitor control 100%;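 active = activation above the mean across all tested compounds plus 3 SD, cutoff set per campaign, cut at about 5.5% in these data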;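 also: 100% = MG132 at 30 µM as the positive control and 0% = DMSO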
H9c2 TAG inh: reduces triacylglycerol accumulation in H9c2 cells; Nile Red lipid (TAG) fluorescence; cells loaded with 200 µM oleic acid; inhibition, % at 12.5 µM; 0.66% of 230,000 active; AID 651582;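 active = pattern-corrected inhibition of lipid staining of at least 50% with the nuclear-stain viability signal not falling by more than 50%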;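 also: 0% = DMSO wells and 100% = triacsin C control wells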
HIF act: HIF pathway transcriptional activation. U2OS HRE-luciferase reporter, luminescence; normalized: DMSO 0%, desferrioxamine 100%. activation, % at 7.5 µM (by protocol). 0.32% of 300,000 active;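 active = mean activation of at least 10% of the iron chelator positive control signal, with at least half of replicates also reaching 10%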
TAG conf: triacylglycerol accumulation inhibition, confirmation | shares compounds with H9c2 TAG inh | H9c2 lipid accumulation, Nile Red fluorescence; cells loaded with 200 µM oleic acid | inhibition, % at 12.5 µM | 71% of 990 active | AID 651629;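 active = mean inhibition across replicates of 40% or more; inactive = mean inhibition below 40%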;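 also: plate controls were DMSO only wells for no effect and Triacsin C treated wells for full effect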
* hit, by the source's call; / = no result given.

SMILES	FXN GAA850 act	ABHD5-PLIN5 inh	Rad51 HR inh	Hsp70 activator	H9c2 TAG inh	HIF act	TAG conf
O=C(Cc1cccs1)Nc1ccc(F)c(S(=O)(=O)N2CCOCC2)c1	1	4	/	/	3	/	/
CCc1ccccc1NC(=O)c1cc([N+](=O)[O-])ccc1N1CCOCC1	0	13	/	/	-10	0	/
CCN(CC)c1ccc(/C=N/Nc2nc(C)cc(C)n2)cc1	-1	3	/	/	51*	0	30
CCc1nc(C)c(C(=O)N2CCCC(C(=O)Nc3cccc(-c4cccc(C)c4)c3)C2)o1 (stereo unspecified)	5	7	/	/	50*	4	47*
O=[N+]([O-])c1cc(S(=O)(=O)Nc2cccc(Cl)c2)ccc1N/N=C/c1ccc(N2CCOCC2)cc1	1	0	-6	/	80*	0	79*
CCOC(=O)[C@H]1[C@H]2COc3ccc(C)cc3[C@@H]2N2C(=O)c3cc(Br)ccc3NC(=O)[C@@]12C	-4	1	/	/	67*	/	77*
C/C(=N\NC(=O)c1ccc(N2CCCC2=O)cc1)c1ccccc1	-1	4	/	/	/	0	/
COc1cc(C(=O)Nc2nc3ccc(C)cc3s2)ccc1OCc1c(C)noc1C	-4	0	0	0	51*	0	40
OC(c1cccc(Cl)c1)c1nc(-c2ccc(Cl)cc2)cs1 (stereo unspecified)	1	-7	/	/	-27	/	/
NC1=NN=C(N2N=C(c3ccc(Br)cc3)CC2(O)C(F)(F)F)n2ncnc2C1 (stereo unspecified)	0	-4	-5	0	9	0	/
Cc1ccc(C(=O)Nc2ccc3c(c2)OCCO3)c(Cl)c1	-6	5	/	/	/	-5	/
O=C(NCC1CCCCC1)c1ccc2sc([C@H]3C[C@H](O)[C@@H](CO)O3)nc2c1	0	-1	/	/	-9	/	/
COc1ccc(OC)c(N(CCN2C(=O)c3ccccc3C2=O)C(=O)CCl)c1	-7	-11	/	/	52*	/	53*
C(=N\Nc1nc2ccccc2[nH]1)/c1ccccn1	-9	2	0	-1	26	4	/
CSCCC(c1nc2ccccc2[nH]1)n1c(=O)c(-c2cccnc2)nc2ccccc21 (stereo unspecified)	/	6	/	/	/	/	/
CC(C)c1ccc(NC(=O)Nc2nc(C(N)COCc3ccccc3)cs2)cc1 (stereo unspecified)	-1	-7	/	/	83*	/	102*
CN(C(=O)COC(=O)/C=C/c1ccccc1)C1CCS(=O)(=O)C1 (stereo unspecified)	-1	9	/	/	0	/	/
O=C(O)c1ccccc1-c1ccccc1C(=O)Nc1ccc(F)cc1	0	-5	/	/	/	-1	/
CC(=O)c1cccc(-c2ccnc3c2CC(C(=O)NCc2ccco2)O3)c1 (stereo unspecified)	0	5	/	/	57*	/	59*
CN(C)CCCN(C(=O)COc1ccc(Cl)cc1)c1nc2cc3c(cc2s1)OCCO3	1	0	/	/	-2	-2	/
O=C(c1ccc2ccccc2c1)N1CCN(S(=O)(=O)/C=C/c2ccccc2)CC1	-1	3	15	0	-7	0	/
CCOC(=O)c1cc(-c2ccccc2)sc1NC(=O)C(C)N1C(=O)NC(C)(c2ccc(Cl)cc2)C1=O (stereo unspecified)	-1	-7	-2	0	76*	0	76*
O=C(NC(=S)Nc1ccccc1O)c1ccccc1Cl	3	-3	10	0	-10	1	/
COc1ccccc1/C=N/NC(=O)c1cccc(OC(F)(F)C(F)F)c1	1	-7	/	0	/	/	/
O=C(NC1CCCCC1)C(c1ccccc1)N(Cc1ccc2c(c1)OCO2)C(=O)c1cnsn1 (stereo unspecified)	0	-1	5	0	59*	-1	41*
SMILES	FXN GAA850 act	ABHD5-PLIN5 inh	Rad51 HR inh	Hsp70 activator	H9c2 TAG inh	HIF act	TAG conf
COC(=O)c1c(NC(NC(=O)C(C)(C)C)C(Cl)(Cl)Cl)sc2c1CCC2 (stereo unspecified)	1	-17	-4	0	59*	-1	65*
CC(C)c1ccc(Nc2nc(N3CCOCC3)nc(N3CCOCC3)n2)cc1	-1	-2	/	/	74*	/	91*
c1ccc2c(c1)NC(c1ccncc1)n1c-2nc2ccccc21 (stereo unspecified)	2	9	2	0	53*	2	14
CS(=O)(=O)N1CCCCC1c1cc(C(=O)Nc2cccc3c2CCCC3)no1 (stereo unspecified)	1	-11	/	/	22	/	/
O=C(Nc1ccc2c(c1)OCO2)c1ccc([N+](=O)[O-])cc1[N+](=O)[O-]	1	6	/	/	/	0	/
Cc1ccc(CN(C)C(=O)CN2C(=O)NC3(CCCc4ccccc43)C2=O)c(C)c1 (stereo unspecified)	1	9	/	/	51*	/	40*
C[C@@]12CCC=C[C@H]1[C@H](c1ccoc1)N(Cc1ccccc1)C2=O	1	1	-5	/	79*	0	12
O=C(CSc1cccc2cccnc12)Nc1cc(C(=O)O)cc(C(=O)O)c1	1	-5	/	/	52*	-6	19
CN1CCN(c2cc(=O)n(C3CCCCC3)c(=O)[nH]2)CC1	2	0	-3	0	-14	0	/
O=C(NC1CC1)c1ccc(CSCc2ccc(Cl)cc2)o1	1	-1	/	/	-12	/	/
CCCC(=O)Nc1ccc2nc(SCC(=O)Nc3ccc(N4CCOCC4)c(Cl)c3)sc2c1	-4	4	-6	0	51*	2	34
COc1ccc(/C=C/C(=O)Oc2ccc(C)c(C)c2)cc1OC	4	-8	22	0	2	0	/
NC(Cc1ccccc1)c1csc(NC(=O)c2cccc(OC(F)(F)F)c2)n1 (stereo unspecified)	-2	-15	/	/	26	/	/
Cc1nnnn1/C(=C\c1ccccc1)C(=O)OCC(=O)N(C)C1CCS(=O)(=O)C1 (stereo unspecified)	2	12	1	0	3	0	/
CCOC(=O)[C@H]1[C@H]2COc3ccc(Cl)cc3[C@@H]2N2C(=O)c3cc(OC)ccc3NC(=O)[C@@]12C	-9	-2	/	/	58*	/	41*
CC(C)CNS(=O)(=O)c1ccc(CCC(=O)Nc2cc(Cl)ccc2Oc2ccccc2)cc1	2	-7	-9	0	55*	0	36
CCCCCc1cc(=O)oc2c(C(CCN3CCN(c4ccccc4)CC3)c3ccc4c(c3)OCO4)c(OC)cc(OC)c12 (stereo unspecified)	2	-2	-2	/	65*	-1	74*
